Activity calls are given as the source filed them. The calls are words filed in the database; no cut-off is given here.
Columns and labels:
[1] = Antiproliferative activity against human U251MG cells at 5 uM for 72 hrs by cyquant assay; assay type: functional; details: U-251, 72 h
Procedure, shortened: (§1)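 CyQuant proliferation assay after 72 h compound exposure of cultured cells; relative viability normalized to DMSO-treated control; IC50 values derived. Glioma lines grown in RPMI or DMEM with 10% FBS and 1% nonessential amino acids.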

[2] = target: T1, Signal transducer and activator of transcription 3 (Homo sapiens, UniProt P40763); assay: Binding affinity to Stat3 (unknown origin) by NMR analysis
[3] = Antiproliferative activity against human Glioma (G22) patient derived xenograft cells at 5 uM after 72 hrs by cyquant assay; assay type: functional, Glioma cell
[4] = Antiproliferative activity against human Glioma (G12) patient derived xenograft cells at 5 uM after 72 hrs by cyquant assay; assay type: functional, Glioma cell
[5] = target: T2, Signal transducer and activator of transcription 1 (Mus musculus) (UniProt P42225); assay: Modulation of EGF-induced Stat1 phosphorylation in mouse NIH3T3 cells expressing human EGFR at 5 uM preincubated for 3 hrs followed by stimulation with 1 ug/ml EGF for 12 mins by immunoblot analysis; assay type: cell-based
T2 sequence (whole entry): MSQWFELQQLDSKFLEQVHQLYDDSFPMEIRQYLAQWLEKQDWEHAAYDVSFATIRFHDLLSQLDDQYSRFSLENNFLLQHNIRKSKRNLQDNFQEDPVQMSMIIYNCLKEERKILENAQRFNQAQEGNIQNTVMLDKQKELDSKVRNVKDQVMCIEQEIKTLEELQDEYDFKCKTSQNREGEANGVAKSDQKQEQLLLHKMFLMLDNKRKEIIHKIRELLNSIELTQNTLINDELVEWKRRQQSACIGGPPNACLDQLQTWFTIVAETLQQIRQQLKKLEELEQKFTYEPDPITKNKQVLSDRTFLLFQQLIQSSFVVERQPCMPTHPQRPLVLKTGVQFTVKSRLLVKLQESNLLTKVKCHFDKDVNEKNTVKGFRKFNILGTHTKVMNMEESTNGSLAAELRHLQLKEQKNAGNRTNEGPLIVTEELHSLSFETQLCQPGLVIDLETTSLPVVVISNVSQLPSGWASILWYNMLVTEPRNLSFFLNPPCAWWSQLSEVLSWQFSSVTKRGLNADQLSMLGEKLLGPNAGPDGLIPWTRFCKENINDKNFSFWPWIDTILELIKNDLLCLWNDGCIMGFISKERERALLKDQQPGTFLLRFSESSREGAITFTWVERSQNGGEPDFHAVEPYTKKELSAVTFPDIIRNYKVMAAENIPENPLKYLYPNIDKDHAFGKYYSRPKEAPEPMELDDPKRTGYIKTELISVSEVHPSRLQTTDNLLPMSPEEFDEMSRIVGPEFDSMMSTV
Procedure, shortened: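 Whole-cell lysates of equal total protein from NIH3T3/hEGFR fibroblasts, pretreated with or without 5 μM compound (control 0.025% DMSO) for 3 h, then stimulated with 1 μg/ml EGF for 12 min. SDS-PAGE immunoblotting for pStat1/Stat1 and pStat5/Stat5 with β-actin or GAPDH loading controls. Representative of 2–4 independent determinations.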

[6] = target: Signal transducer and activator of transcription 3 (Mus musculus) (UniProt P42227); assay: Inhibition of EGF-induced Stat3 phosphorylation in mouse NIH3T3 cells expressing human EGFR at 5 uM preincubated for 3 hrs followed by stimulation with 1 ug/ml EGF for 12 mins by immunoblot analysis; assay type: cell-based
Procedure, shortened: (§2)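 NIH3T3/hEGFR fibroblasts pretreated with or without 5 μM compound for 3 h, then stimulated with 1 μg/ml EGF for 12 min. Whole-cell lysates of equal total protein immunoblotted for phospho and total Stat3, Stat1, Stat5, Erk1/2. Controls were 0.025% DMSO-treated cells. Representative of 2–4 independent determinations.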

U-251 [7] = assay: Anticlonogenic activity against human U251MG cells for 72 hrs measured after 2 weeks by crystal-violet staining based assay; assay type: functional, cell-based
Procedure, shortened: (§3)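 Single-cell seeding at 250 cells per well; cells treated once the next day for 72 h with 0–5 μM compound, then grown until large colonies were visible (NIH3T3 1 week, MDA-MB-231 and U251MG 2 weeks, MCF-7 4 weeks). Colonies stained with crystal violet for 4 h, imaged and counted.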

[8] = target: T1, Signal transducer and activator of transcription 3; assay: Inhibition of Stat3 dimer DNA binding activity in human U251MG cells nuclear extract after 1.5 hrs by EMSA using radiolabeled probe hSIE
[9] = Antiproliferative activity against human SF295 cells for 72 hrs by cyquant assay; assay type: functional, cell-based; details: SF-295, 72 h; procedure, shortened: as §1
MCF7 [10] = assay: Antiproliferative activity against human MCF7 cells for 72 hrs by cyquant assay; assay type: functional, cell-based; details: MCF7, 72 h; procedure, shortened: as §1
[11] = target: Signal transducer and activator of transcription 3 (Mus musculus) (UniProt P42227); assay: Inhibition of Stat3 dimer DNA binding activity in EGF-stimulated mouse NIH3T3 nuclear extract expressing human EGFR assessed as residual activity at 5 uM preincubated for 30 mins followed by addition of radiolabeled probe hSIE for 30 mins by EMSA
[12] = target: Mitogen-activated protein kinase; ERK1/ERK2 (Homo sapiens) (UniProt P27361+P28482); assay: Modulation of Erk1/2 phosphorylation in human U251MG cells at 5 uM after 0.5 to 24 hrs by immunoblot analysis; assay type: cell-based; details: U-251
Procedure, shortened: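 U251MG glioma cells (RPMI or DMEM, 10% FBS, 1% nonessential amino acids) treated with 5 μM compound for 0–24 h; 0.025% DMSO control. Whole-cell lysates of equal total protein immunoblotted for pErk1/2, Erk1/2, pJAK2 and JAK2 with β-actin or GAPDH loading controls. Representative of 2–4 independent determinations.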

[13] = target: Mitogen-activated protein kinase 1 and 3 (ERK2 and ERK1) (Mus musculus) (UniProt P63085+Q63844); assay: Modulation of EGF-induced Erk1/2 phosphorylation in mouse NIH3T3 cells expressing human EGFR at 5 uM preincubated for 3 hrs followed by stimulation with 1 ug/ml EGF for 12 mins by immunoblot analysis; assay type: cell-based; procedure, shortened: as §2
MCF7 [14] = assay: Anticlonogenic activity against human MCF7 cells for 72 hrs measured after 4 weeks by crystal-violet staining based assay; assay type: functional, cell-based; procedure, shortened: as §3
U-251 [15] = assay: Effect on SOCS3 expression in human U251MG cells at 5 uM after 0.5 to 24 hrs by immunoblot analysis; assay type: functional, cell-based
Procedure, shortened: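 U251MG cells treated with 5 μM compound for 0–24 h; whole-cell lysates of equal total protein immunoblotted. Controls were 0.025% DMSO-treated cells. Representative of 2–4 independent determinations.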

MDA-MB-231 = assay: Antiproliferative activity against human MDA-MB-231 cells for 72 hrs by cyquant assay; assay type: functional, cell-based; details: MDA-MB-231, 72 h; procedure, shortened: as §1
U-251 [16] = assay: Inhibition of cell migration in human U251MG cells at 5 uM after 19 hrs by wound healing assay; assay type: functional, cell-based
Procedure, shortened: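 Scratch assay: sub-confluent U251MG monolayers wounded with pipette tips, treated once with 0–5 μM compound or DMSO, allowed to migrate into the denuded area over 19 h. Imaged at 10× on an inverted microscope.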

[17] = Antiproliferative activity against human Glioma (G10) patient derived xenograft cells at 5 uM after 72 hrs by cyquant assay; assay type: functional, Glioma cell

Mitogen-activated protein kinase; ERK1/ERK2 (Homo sapiens), sequence (P27361 whole entry, looked up): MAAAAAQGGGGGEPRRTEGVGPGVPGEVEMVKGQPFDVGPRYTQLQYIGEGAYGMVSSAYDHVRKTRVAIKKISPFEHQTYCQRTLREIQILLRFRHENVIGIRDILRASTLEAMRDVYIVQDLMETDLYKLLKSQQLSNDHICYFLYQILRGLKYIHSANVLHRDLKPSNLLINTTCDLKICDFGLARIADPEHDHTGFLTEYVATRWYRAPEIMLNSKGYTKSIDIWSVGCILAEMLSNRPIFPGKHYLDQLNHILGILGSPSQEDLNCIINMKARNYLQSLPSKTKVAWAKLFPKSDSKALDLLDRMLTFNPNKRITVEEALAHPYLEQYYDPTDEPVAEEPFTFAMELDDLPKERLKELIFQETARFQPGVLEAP
Mitogen-activated protein kinase; ERK1/ERK2 (Homo sapiens), sequence (P28482 whole entry, looked up): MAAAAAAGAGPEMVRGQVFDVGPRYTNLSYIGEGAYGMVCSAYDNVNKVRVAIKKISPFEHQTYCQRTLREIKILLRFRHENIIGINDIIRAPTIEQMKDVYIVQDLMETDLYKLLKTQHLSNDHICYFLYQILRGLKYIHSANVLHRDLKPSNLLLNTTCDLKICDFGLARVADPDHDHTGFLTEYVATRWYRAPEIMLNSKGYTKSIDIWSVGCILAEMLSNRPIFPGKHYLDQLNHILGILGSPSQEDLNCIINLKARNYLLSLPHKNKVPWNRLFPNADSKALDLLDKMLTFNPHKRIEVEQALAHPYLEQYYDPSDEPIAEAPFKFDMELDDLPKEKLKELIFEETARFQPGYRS
T1 sequence (P40763 whole entry): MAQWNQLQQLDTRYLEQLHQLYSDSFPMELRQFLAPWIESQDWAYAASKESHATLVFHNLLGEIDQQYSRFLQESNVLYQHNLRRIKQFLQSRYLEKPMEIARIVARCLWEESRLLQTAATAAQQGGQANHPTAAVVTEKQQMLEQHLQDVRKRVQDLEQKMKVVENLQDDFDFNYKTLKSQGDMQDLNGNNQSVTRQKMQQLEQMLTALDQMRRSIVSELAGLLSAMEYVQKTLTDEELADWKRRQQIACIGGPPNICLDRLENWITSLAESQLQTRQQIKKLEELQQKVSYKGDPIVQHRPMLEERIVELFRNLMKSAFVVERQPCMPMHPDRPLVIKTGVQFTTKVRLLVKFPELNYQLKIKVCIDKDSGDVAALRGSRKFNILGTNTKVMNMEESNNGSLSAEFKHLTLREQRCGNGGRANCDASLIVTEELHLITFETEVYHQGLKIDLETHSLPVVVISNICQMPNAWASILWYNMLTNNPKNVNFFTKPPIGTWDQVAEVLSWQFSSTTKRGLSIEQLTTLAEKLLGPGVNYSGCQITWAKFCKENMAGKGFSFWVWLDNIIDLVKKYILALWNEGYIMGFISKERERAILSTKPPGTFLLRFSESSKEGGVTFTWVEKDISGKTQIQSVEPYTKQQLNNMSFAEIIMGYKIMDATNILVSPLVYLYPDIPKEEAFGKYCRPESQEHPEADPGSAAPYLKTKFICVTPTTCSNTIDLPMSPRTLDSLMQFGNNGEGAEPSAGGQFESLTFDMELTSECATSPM
Mitogen-activated protein kinase 1 and 3 (ERK2 and ERK1) (Mus musculus), sequence (P63085 whole entry, looked up): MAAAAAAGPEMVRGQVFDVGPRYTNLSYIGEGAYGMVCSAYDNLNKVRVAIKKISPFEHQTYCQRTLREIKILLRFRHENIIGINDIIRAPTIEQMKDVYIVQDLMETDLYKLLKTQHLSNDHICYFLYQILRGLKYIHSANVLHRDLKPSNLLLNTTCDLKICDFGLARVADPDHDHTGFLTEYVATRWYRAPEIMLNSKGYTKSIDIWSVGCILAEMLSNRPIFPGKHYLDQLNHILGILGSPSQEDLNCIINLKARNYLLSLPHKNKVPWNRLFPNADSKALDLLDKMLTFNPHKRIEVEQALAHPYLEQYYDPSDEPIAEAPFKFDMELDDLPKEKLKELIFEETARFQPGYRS
Mitogen-activated protein kinase 1 and 3 (ERK2 and ERK1) (Mus musculus), sequence (Q63844 whole entry, looked up): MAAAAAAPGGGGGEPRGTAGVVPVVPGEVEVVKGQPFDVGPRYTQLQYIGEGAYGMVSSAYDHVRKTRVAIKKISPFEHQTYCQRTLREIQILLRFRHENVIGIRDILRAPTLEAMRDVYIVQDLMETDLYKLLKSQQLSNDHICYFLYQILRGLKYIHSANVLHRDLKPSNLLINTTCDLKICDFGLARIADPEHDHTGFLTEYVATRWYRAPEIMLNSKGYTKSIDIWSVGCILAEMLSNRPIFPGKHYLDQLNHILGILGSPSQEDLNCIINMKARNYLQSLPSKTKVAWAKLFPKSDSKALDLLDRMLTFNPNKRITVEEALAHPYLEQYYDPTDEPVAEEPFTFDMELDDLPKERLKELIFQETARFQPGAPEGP
Signal transducer and activator of transcription 3 (Mus musculus), sequence (P42227 whole entry): as the sequence (P40763 whole entry) above, with E760D counted along it

Row | SMILES | inhibition at 5 µM [1] [%] | Activity [2] | inhibition (INH) [3] [%] | inhibition (INH) [4] [%] | inhibition [5] | inhibition [6] | Activity (U-251 [7]) | IC50 [8] [µM] | IC50 [9] [µM] | IC50 (MCF7 [10]) [µM] | Activity [11] [%] | Activity [12] | inhibition [13] | Activity (MCF7 [14]) | Activity (U-251 [15]) | IC50 (MDA-MB-231) [µM] | inhibition (U-251 [16]) | inhibition (INH) [17] [%]
1 | C/C=C(\C)C(=O)OCC1=C2/C(=C\[C@@]3(C)CC[C@](O)(O3)[C@H](C)C[C@@H]2O)OC1=O | 90 | Dose-dependent effect | 45 | 25 | inactive | Active | Dose-dependent effect | 2.6 | 9.6 | 4.8 | 8 | inactive | inactive | Dose-dependent effect | inactive | 6.5 | Active | 45
2 | C/C=C(\C)C(=O)O[C@H]1C[C@@H](C)[C@]2(O)CC[C@](C)(/C=C3/OC(=O)C(COC(C)=O)=C31)O2 | 90 | Dose-dependent effect | 45 | 25 | inactive | Active | Dose-dependent effect | 2.2 | 7.5 | 10.7 | 49 | inactive | inactive | Dose-dependent effect | inactive | 1.8 | Active | 45
3 | C/C=C(\C)C(=O)O[C@H]1C[C@@H](C)[C@]2(OC)CC[C@](C)(/C=C3/OC(=O)C(COC(C)=O)=C31)O2 | 90 | Dose-dependent effect | 45 | 25 | inactive | Active | Dose-dependent effect | 3.2 | 8.2 | 7.6 | 31 | inactive | inactive | Dose-dependent effect | inactive | 6.6 | Active | 45
